Laboratory results from paper PMC8028158 (ACS Omega, 2021).
Entries after “also recorded” stand apart in the source; their conditions may differ.

Legend:
mouse TRPC7 = target: T1, mouse TRPC7 (Mus musculus, UniProt Q9WVC5); assay: Fluorescence Ca2+ assay in TRPC7-HEK293 cells; type: cell-based; details: induced by 10 μM HDM
T1 sequence (Q9WVC5 1-862): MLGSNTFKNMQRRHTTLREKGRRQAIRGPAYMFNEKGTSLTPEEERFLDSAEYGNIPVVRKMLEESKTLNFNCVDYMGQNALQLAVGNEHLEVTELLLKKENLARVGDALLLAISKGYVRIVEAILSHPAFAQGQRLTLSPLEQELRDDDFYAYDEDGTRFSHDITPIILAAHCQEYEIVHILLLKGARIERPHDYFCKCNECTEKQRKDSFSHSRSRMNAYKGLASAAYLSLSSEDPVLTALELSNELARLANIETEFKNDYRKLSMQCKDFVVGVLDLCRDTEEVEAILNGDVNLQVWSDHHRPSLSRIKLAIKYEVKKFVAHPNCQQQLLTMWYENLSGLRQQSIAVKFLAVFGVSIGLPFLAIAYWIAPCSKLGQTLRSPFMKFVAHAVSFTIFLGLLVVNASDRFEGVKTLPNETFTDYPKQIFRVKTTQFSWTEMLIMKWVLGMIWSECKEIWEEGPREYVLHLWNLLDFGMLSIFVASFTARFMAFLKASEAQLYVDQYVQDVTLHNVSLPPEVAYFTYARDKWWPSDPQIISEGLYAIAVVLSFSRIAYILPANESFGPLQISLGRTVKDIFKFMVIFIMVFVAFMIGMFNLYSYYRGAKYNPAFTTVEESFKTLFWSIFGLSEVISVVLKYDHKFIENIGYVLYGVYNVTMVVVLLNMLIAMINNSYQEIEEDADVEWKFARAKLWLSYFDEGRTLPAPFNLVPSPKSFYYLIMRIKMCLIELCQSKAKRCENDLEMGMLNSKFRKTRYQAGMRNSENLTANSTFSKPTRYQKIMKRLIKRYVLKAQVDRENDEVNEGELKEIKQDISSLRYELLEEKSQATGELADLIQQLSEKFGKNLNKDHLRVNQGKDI

TRPA1 = TRPA1 (Homo sapiens, UniProt O75762); assay: Selectivity Ca2+ assay in TRPA1-expressing HEK293 cells; type: cell-based; details: 1s 50 μM; Fluo-8
Sequence of TRPA1 (O75762 whole entry, species assumed): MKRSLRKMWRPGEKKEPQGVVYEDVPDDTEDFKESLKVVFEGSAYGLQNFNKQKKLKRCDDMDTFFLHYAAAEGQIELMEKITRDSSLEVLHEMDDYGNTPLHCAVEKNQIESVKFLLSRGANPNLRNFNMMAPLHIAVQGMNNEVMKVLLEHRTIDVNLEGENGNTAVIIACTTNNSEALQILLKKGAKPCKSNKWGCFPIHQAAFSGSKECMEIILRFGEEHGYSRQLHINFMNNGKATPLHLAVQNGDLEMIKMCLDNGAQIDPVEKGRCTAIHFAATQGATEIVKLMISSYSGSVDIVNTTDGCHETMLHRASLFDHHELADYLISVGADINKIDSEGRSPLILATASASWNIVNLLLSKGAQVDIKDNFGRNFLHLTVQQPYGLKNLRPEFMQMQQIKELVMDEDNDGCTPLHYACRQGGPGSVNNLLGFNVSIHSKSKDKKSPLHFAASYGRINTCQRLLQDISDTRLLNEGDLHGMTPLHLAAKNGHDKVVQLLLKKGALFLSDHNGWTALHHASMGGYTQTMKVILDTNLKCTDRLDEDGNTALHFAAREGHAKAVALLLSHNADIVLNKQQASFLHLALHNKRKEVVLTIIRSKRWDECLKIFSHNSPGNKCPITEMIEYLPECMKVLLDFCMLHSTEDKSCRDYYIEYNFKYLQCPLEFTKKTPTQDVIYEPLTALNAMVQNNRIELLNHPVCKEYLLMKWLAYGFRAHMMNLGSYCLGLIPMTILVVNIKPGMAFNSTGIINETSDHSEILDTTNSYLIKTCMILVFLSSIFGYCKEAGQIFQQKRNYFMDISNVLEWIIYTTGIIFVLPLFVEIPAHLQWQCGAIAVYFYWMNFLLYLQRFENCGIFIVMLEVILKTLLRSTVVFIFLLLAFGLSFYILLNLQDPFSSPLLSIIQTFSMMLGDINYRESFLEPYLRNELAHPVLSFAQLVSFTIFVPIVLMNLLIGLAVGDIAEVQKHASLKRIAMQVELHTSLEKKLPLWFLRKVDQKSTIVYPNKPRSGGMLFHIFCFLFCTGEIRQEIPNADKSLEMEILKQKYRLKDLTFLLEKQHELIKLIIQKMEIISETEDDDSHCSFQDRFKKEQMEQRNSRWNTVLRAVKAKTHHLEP

MKN-45 cells [1] = assay: MTT cell viability assay, MKN-45; type: cell-based, human; details: Homo sapiens, MKN-45, 72 h, read-out: IC50 cell proliferation, MKN-45
In short: (§1)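 Cells were seeded at 2000 per well, incubated overnight and exposed to test compound for 72 h. MTT was added for 4 h, formazan was dissolved in DMSO and absorbance was read at 570 nm. Viability was normalized to untreated wells, giving mean ± SEM of three trials. IC50 was calculated from relative survival.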

AGS cells = assay: MTT cell viability assay, AGS; type: cell-based, human; details: Homo sapiens, AGS, 72 h, read-out: IC50 cell proliferation, AGS
In short: as §1

MKN-45 cells [2] = assay: Boyden chamber / Transwell cell migration assay; type: cell-based, human; details: 24 h
In short: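 MKN-45 cells in serum-free medium were seeded with test compound on uncoated Transwell membranes (8 μm pores), with complete medium containing 10% FBS in the lower chamber, and left to migrate for 24 h. Cells on the upper surface were removed. Cells on the underside were fixed, stained with crystal violet and counted in six random fields. A positive-control compound was run alongside.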

COc1cccc2sc(N(CCN(C)C)C(=O)c3ccc4c(c3)CCCC4)nc12 [Compound 1s, N-(2-(dimethylamino)ethyl)-N-(4-methoxybenzo[d]thiazol-2-yl)-5,6,7,8-tetrahydronaphthalene-2-carboxamide]
Effect on Ca2+ response in TRPC7-HEK293 cells (mouse TRPC7): almost did not cause a discernible Ca^2+ response; also recorded: little or no effect; also recorded: no effect | Effect on agonist-induced Ca2+ response, TRPA1 (TRPA1): did not significantly affect | IC50 (MKN-45 cells [1]): 8 ± 0.51 µM | IC50 (AGS cells): 12 ± 1.01 µM | MKN-45 cell invasion (movement through the pores toward chemoattractant) (MKN-45 cells [2]): inhibited
